# In ChEMBL document CHEMBL1158033, “C-26 and C-30 apocarotenoids from seeds of Ditaxis heterantha with antioxidant activity and protection against DNA oxidative damage” (J Nat Prod, 2006):
# How the values were obtained:
# [1] = Antiradical activity assessed as DPPH radical scavenging activity at 1500 uM by spectrophotometry relative to control; assay type: physicochemical
# How it was run: (§1)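 Sample (150–1500 μM; MeOH, or Et2O for lycopene, β-carotene, astaxanthin) added to 150 μM DPPH in MeOH and kept in the dark at ~20 °C for 60 min. Absorbance read at 520 nm. Activity = 100 × (1 − Asample/Acontrol), with control lacking sample. Triplicates; Tukey's test and Pearson correlation.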
# [2] = Antiradical activity assessed as DPPH radical scavenging activity at 1050 uM by spectrophotometry relative to control; assay type: physicochemical; how it was run: as §1
# [3] = Antigenotoxic activity against H2O2-induced oxidative DNA damage in rat lymphocyte assessed as olive tail moment at 1000 uM by comet assay; assay type: functional
# How it was run: (§2)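 Rat peripheral blood mononuclear cells isolated on Histopaque 1077, 1×10^7 cells/mL in cold PBS pH 7.4, viability >90% by trypan blue. Cells preincubated with sample in DMSO (5%) at 37 °C for 30 min, then H2O2 1 mM final, 37 °C for 10 min. Alkaline comet assay, ethidium bromide stain, image analysis of 50 cells, 400×. Mean ± SE of four values, one-way ANOVA.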
# [4] = test system: Lymphocyte; assay: Antigenotoxic activity against H2O2-induced oxidative DNA damage in rat lymphocyte assessed as cauda tail moment at 1000 uM by comet assay; assay type: functional; how it was run: as §2
# [5] = Antigenotoxic activity against H2O2-induced oxidative DNA damage in rat lymphocyte assessed as tail length at 1000 uM by comet assay; assay type: functional; how it was run: as §2
# [6] = Antigenotoxic activity against H2O2-induced oxidative DNA damage in rat lymphocyte assessed as cauda tail moment at 500 uM by comet assay; assay type: functional; how it was run: as §2
# [7] = Antigenotoxic activity against H2O2-induced oxidative DNA damage in rat lymphocyte assessed as olive tail moment at 500 uM by comet assay; assay type: functional; how it was run: as §2
# [8] = Antigenotoxic activity against H2O2-induced oxidative DNA damage in rat lymphocyte assessed as tail length at 500 uM by comet assay; assay type: functional; how it was run: as §2
# [9] = Antiradical activity assessed as DPPH radical scavenging activity at 150 uM by spectrophotometry relative to control; assay type: physicochemical; how it was run: as §1
# [10] = Antiradical activity assessed as DPPH radical scavenging activity at 750 uM by spectrophotometry relative to control; assay type: physicochemical; how it was run: as §1
SMILES,Activity [1] [%],Activity [2],Activity [3] [a.u.],Activity [4] [a.u.],Activity [5] [um],Activity [6] [a.u.],Activity [7] [a.u.],Activity [8] [um],Activity [9],Activity [10]
CC1=C(/C=C/C(C)=C/C=C/C(C)=C/C=C/C=C(C)/C=C/C=C(C)/C=C/C2=C(C)C(=O)[C@@H](O)CC2(C)C)C(C)(C)C[C@H](O)C1=O [ASTAXANTHIN],52,Active,–,–,–,–,–,–,–,–
CC1=C(/C=C/C(C)=C/C=C/C(C)=C/C=C/C=C(C)/C=C/C=C(C)/C=C/C2=C(C)CCCC2(C)C)C(C)(C)CCC1 [BETA CAROTENE],36,Active,–,–,–,–,–,–,–,–
COC(=O)/C(C)=C/C=C/C(C)=C/C=C/C=C(C)/C=C/C=C(C)/C=C/[C@]12O[C@@H](CC1(C)C)C[C@]2(C)O [DITAXIN],12,Active,8.21,12.27,28.15,18.8,11.58,35.94,–,–
COC(=O)/C(C)=C/C=C/C=C(C)/C=C/C=C(C)/C=C/[C@@H]1C(C)=CC(=O)CC1(C)C [HETERANTHIN],21,Active,4.4,6.24,20.93,17.02,10.8,34.13,Active,Active
CC(C)=CCC/C(C)=C/C=C/C(C)=C/C=C/C(C)=C/C=C/C=C(C)/C=C/C=C(C)/C=C/C=C(\C)CCC=C(C)C [LYCOPENE],36,Active,–,–,–,–,–,–,–,–
